Experimental data taken from ChEMBL document CHEMBL1132227, “Low-molecular-weight peptidic and cyclic antagonists of the receptor for the complement factor C5a” (J Med Chem, 1999).

What was measured:
[1] = target: T1, C5a anaphylatoxin chemotactic receptor 1 (Homo sapiens, UniProt P21730); test: (§1) Inhibition of binding of [125I]C5a to human polymorphonuclear leukocyte C5a receptor
T1 sequence (P21730 whole entry): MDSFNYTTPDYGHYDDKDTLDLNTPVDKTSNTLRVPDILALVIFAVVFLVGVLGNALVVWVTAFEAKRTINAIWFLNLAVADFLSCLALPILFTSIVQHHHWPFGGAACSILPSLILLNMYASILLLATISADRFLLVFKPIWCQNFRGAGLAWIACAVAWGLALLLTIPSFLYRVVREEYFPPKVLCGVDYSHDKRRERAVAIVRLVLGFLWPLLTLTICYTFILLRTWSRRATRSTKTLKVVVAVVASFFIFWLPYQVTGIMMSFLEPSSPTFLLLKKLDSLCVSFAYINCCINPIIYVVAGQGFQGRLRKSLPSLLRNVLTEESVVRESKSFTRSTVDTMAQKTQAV
Method in brief: (§2)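 Competition binding on fresh human PMNs (0.2 × 10⁶) with [¹²⁵I]C5a (~50 pM). Buffer: 50 mM HEPES, 1 mM CaCl₂, 5 mM MgCl₂, 0.5% BSA, 0.1% bacitracin, 100 μM PMSF. Incubated 60 min at 4 °C, then filtered, washed and γ-counted. Nonspecific binding defined with 1 mM peptide or 100 nM C5a.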

[2] = target: T1, C5a anaphylatoxin chemotactic receptor 1; test: as §1; method in brief: as §2; remark: listed apart in the source
Homo sapiens [3] = organism: Homo sapiens; test: (§3) Concentration of peptide resulting in 50% inhibition of C5a (100 nM) causing the release of MPO from polymorphonuclear leukocytes; format: functional, organism-based
Method in brief: (§4)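 Freshly isolated human PMNs primed with cytochalasin B (10 µg/mL, 10 min, 37 °C). Cells (4 × 10⁶/mL) preincubated 10 min at 37 °C with peptide in Hank's balanced salt solution with 0.1% gelatin. Challenged with C5a (100 nM) for 10 min. Myeloperoxidase read-out: pH 6.8 phosphate buffer, dimethoxybenzidine/H₂O₂, stopped at 20 min with sodium azide. A450 corrected for no-peptide controls.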

Homo sapiens [4] = organism: Homo sapiens; test: as §3; format: functional, organism-based; method in brief: as §4; remark: listed apart in the source
[5] = target: T1, C5a anaphylatoxin chemotactic receptor 1; test: (§5) Inhibition of binding of [125I]C5a to human polymorphonuclear leukocyte(PMN) C5a anaphylatoxin chemotactic receptor
Method in brief: (§6)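 Competition binding on freshly isolated whole human PMNs (0.2 × 10⁶/well) against ~50 pM [125I]C5a, with unlabeled peptide or recombinant human C5a as competitor. Buffer: 50 mM HEPES, 1 mM CaCl2, 5 mM MgCl2, 0.5% BSA, 0.1% bacitracin, 100 μM PMSF. Incubated 60 min at 4 °C, then filtered, washed once and gamma-counted. Nonspecific binding set with 1 mM peptide or 100 nM C5a.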

[6] = target: T1, C5a anaphylatoxin chemotactic receptor 1; test: as §5; method in brief: as §6; remark: listed apart in the source

SMILES | IC50 [1] [µM] | IC50 [2] [µM] | IC50 (Homo sapiens [3]) [µM] | IC50 (Homo sapiens [4]) [µM] | IC50 [5] [µM] | IC50 [6] [µM]
NCCCC[C@H](NC(=O)[C@@H](N)Cc1ccccc1)C(=O)N[C@@H](Cc1ccccc1)C(=O)N[C@@H](CCCCN)C(=O)N1CCC[C@H]1C(=O)N[C@H](CC1CCCCC1)C(=O)N[C@@H](Cc1c[nH]c2ccccc12)C(=O)N[C@H](CCCN=C(N)N)C(=O)O | 4.6 | 4.57 | 0.501 | 0.5 |  | 
CC(C)[C@H](NC(=O)[C@H](CO)NC(=O)[C@H](Cc1c[nH]cn1)NC(=O)[C@H](CCCCN)NC(=O)[C@H](Cc1ccc(O)cc1)NC(=O)[C@@H](N)CCCCN)C(=O)N[C@H](C(=O)N[C@@H](CCCCN)C(=O)N[C@@H](CCCCN)C(=O)NCCCCC(=O)NCC(=O)NCC(=O)NCC(=O)NCC(=O)N[C@@H](Cc1ccccc1)C(=O)N[C@@H](CCCCN)C(=O)N1CCC[C@H]1C(=O)N[C@H](CC1CCCCC1)C(=O)N[C@@H](Cc1c[nH]c2ccccc12)C(=O)N[C@H](CCCNC(=N)N)C(=O)O)C(C)C | 0.2 | > 0.174 | 0.0724 | 0.07 |  | 
CC(C)[C@H](NC(=O)[C@H](CO)NC(=O)[C@H](Cc1c[nH]cn1)NC(=O)[C@H](CCCCN)NC(=O)[C@H](Cc1ccc(O)cc1)NC(=O)[C@@H](N)CCCCN)C(=O)N[C@H](C(=O)N[C@@H](CCCCN)C(=O)N[C@@H](CCCCN)C(=O)NCCCCC(=O)N[C@@H](Cc1ccccc1)C(=O)N[C@@H](CCCCN)C(=O)N1CCC[C@H]1C(=O)N[C@H](CC1CCCCC1)C(=O)N[C@@H](Cc1c[nH]c2ccccc12)C(=O)N[C@H](CCCN=C(N)N)C(=O)O)C(C)C | 1.2 | 1.23 | 0.245 | 0.2 |  | 
CN1C(=O)[C@@H](CCCN=C(N)N)NC(=O)[C@H](Cc2c[nH]c3ccccc23)NC(=O)[C@@H](CC2CCCCC2)NC(=O)[C@@H]2CCCN2C(=O)[C@H](Cc2c[nH]c3ccccc23)NC(=O)[C@@H]1Cc1ccccc1 | 3 | 2.95 | 1.51 | 2.1 |  | 
N=C(N)NCCC[C@H]1NC(=O)[C@H](Cc2c[nH]c3ccccc23)NC(=O)[C@@H](CC2CCCCC2)NC(=O)[C@@H]2CCCN2C(=O)[C@H](Cc2c[nH]c3ccccc23)NC(=O)[C@H](Cc2ccccc2)NC1=O |  | > 42.7 |  |  |  | 
CN[C@@H](Cc1ccccc1)C(=O)N[C@@H](CCCCN)C(=O)N1CCCC1C(=O)N[C@H](CC1CCCCC1)C(=O)N[C@@H](Cc1c[nH]c2ccccc12)C(=O)N[C@@H](CCCN=C(N)N)C(=O)O (single isomer, unassigned) |  |  | 1.95 | 2 |  | 
C[C@H](NC(=O)[C@@H](N)Cc1ccccc1)C(=O)N1CCCC1C(=O)N[C@H](CC1CCCCC1)C(=O)N[C@@H](Cc1c[nH]c2ccccc12)C(=O)N[C@H](CCCN=C(N)N)C(=O)O (single isomer, unassigned) | 9 | 9.12 | 3.63 | 3.7 |  | 
CC(=O)N[C@@H](Cc1ccccc1)C(=O)N[C@@H](CCCCN)C(=O)N1CCCC1C(=O)N[C@H](CC1CCCCC1)C(=O)N[C@@H](Cc1c[nH]c2ccccc12)C(=O)N[C@H](CCCN=C(N)N)C(=O)O (single isomer, unassigned) | 4.8 | 4.79 |  |  |  | 
C[C@H](N)C(=O)N[C@@H](CCCCN)C(=O)N1CCCC1C(=O)N[C@H](CC1CCCCC1)C(=O)N[C@@H](Cc1c[nH]c2ccccc12)C(=O)N[C@H](CCCN=C(N)N)C(=O)O (single isomer, unassigned) | > 1000 | > 1000 |  |  |  | 
CCCC[C@H](NC(=O)[C@H](Cc1ccccc1)NC(C)=O)C(=O)N1CCCC1C(=O)N[C@H](CC1CCCCC1)C(=O)N[C@@H](Cc1c[nH]c2ccccc12)C(=O)N[C@H](CCCN=C(N)N)C(=O)O (single isomer, unassigned) | 3.6 | 3.55 | 1.41 | 1.4 |  | 
NC(N)=NCCC[C@@H](NC(=O)[C@H](Cc1c[nH]c2ccccc12)NC(=O)[C@@H](CC1CCCCC1)NC(=O)C1CCCN1C(=O)[C@H](Cc1c[nH]c2ccccc12)NC(=O)[C@@H](N)Cc1ccccc1)C(=O)O (single isomer, unassigned) |  |  | 0.316 | 0.3 | 5.89 | 5.9
CN[C@@H](Cc1ccccc1)C(=O)N[C@@H](CCCCN)C(=O)N1CCCC1C(=O)N[C@H](CC1CCCCC1)C(=O)N[C@@H](Cc1c[nH]c2ccccc12)C(=O)N[C@H](CCCN=C(N)N)C(=O)O (single isomer, unassigned) |  |  | 0.107 | 0.1 |  | 
NCCCC[C@H](NC(=O)[C@H](Cc1ccccc1)NC(=O)[C@@H](N)CCCCN)C(=O)N1CCCC1C(=O)N[C@H](CC1CCCCC1)C(=O)N[C@@H](Cc1c[nH]c2ccccc12)C(=O)N[C@H](CCCN=C(N)N)C(=O)O (single isomer, unassigned) | 2.6 | 2.63 | 0.269 | 0.3 |  | 
CC(=O)N[C@@H](Cc1ccccc1)C(=O)N[C@@H](CCCN)C(=O)N1CCCC1C(=O)N[C@H](CC1CCCCC1)C(=O)N[C@@H](Cc1c[nH]c2ccccc12)C(=O)N[C@H](CCCN=C(N)N)C(=O)O (single isomer, unassigned) | 0.8 | 0.794 | 0.191 | 0.2 |  | 
NCCCC[C@H](NC(=O)[C@@H](N)Cc1ccccc1)C(=O)N1CCCC1C(=O)N[C@H](CC1CCCCC1)C(=O)N[C@@H](Cc1c[nH]c2ccccc12)C(=O)N[C@H](CCCN=C(N)N)C(=O)O (single isomer, unassigned) | 2 | 1.95 | 6.76 | 6.8 |  | 
CC(=O)N[C@@H](Cc1ccccc1)C(=O)N[C@@H](CCCCN)C(=O)N1CCCC1C(=O)N[C@H](CC1CCCCC1)C(=O)N[C@@H](CC1c2ccccc2-c2ccccc21)C(=O)N[C@H](CCCN=C(N)N)C(=O)O (single isomer, unassigned; 16a) | 51 | > 51.3 |  |  |  | 
CC(=O)N[C@@H](Cc1ccccc1)C(=O)N[C@@H](CCCCN)C(=O)N1CCCC1C(=O)N[C@H](CC1CCCCC1)C(=O)N[C@@H](CC1c2ccccc2-c2ccccc21)C(=O)N[C@H](CCCN=C(N)N)C(=O)O (single isomer, unassigned; 16b) | 116 | > 115 |  |  |  | 
